Source: PubChem BioAssay
PGC1a Ac signal = raises PGC1a acetylation signal in U2OS cells. U2OS PGC1a acetylation AlphaScreen, overnight. activation, % at 15.6 µM. hit rate 0.21% among 350,000. AID 651723;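 active = every replicate reaching activation of at least 50%, whatever the mean replicate activation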;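 also: hits raise the AlphaScreen acetylation signal above neutral controls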
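detection = AlphaScreen lysate read | assay system = U2OS cells expressing flag-PGC1a plus GCN5 | input = 7000 cells/well | dosing = one concentration | times = compound overnight at 37 °C, each detection step 1 h RT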
Hits are given with their value; - = inactive. The list is a sample of the results.

SMILES	PGC1a Ac signal
O=C(/C=C/c1ccc(F)cc1)NNC(=O)CCN1CCN(Cc2ccccc2)CC1	-
C[C@@H]1CN([C@H](C)CO)C(=O)c2cccc(NC(=O)c3nc4ccccc4s3)c2O[C@@H]1CN(C)C(=O)Nc1ccc(F)cc1	-
COc1cccc(N(CC(=O)N2CCN(Cc3ccccc3)CC2)S(C)(=O)=O)c1	-
COc1ccc(C#Cc2cnc3c(c2)C(=O)N([C@H](C)CO)C[C@H](C)[C@H](CN(C)S(=O)(=O)c2cccc(F)c2)O3)cc1OC	123
C/C=C/Cn1c(SCc2ccc(Cl)cc2)nc2c1c(=O)[nH]c(=O)n2C	-
COc1ccc2c(c1)c(CC(=O)OCC(N)=O)c(C)n2C(=O)c1ccc(Cl)cc1	-
Cc1cc(C)n(C(=O)c2ccc([N+](=O)[O-])cc2N)n1	-
CCN=C(N/N=C/c1ccc([N+](=O)[O-])cc1)SC	59
CC(C)NC(=O)Nc1ccc2c(c1)C(=O)N([C@@H](C)CO)C[C@H](C)[C@@H](CN(C)C(=O)CCC(F)(F)F)OCCCC[C@@H](C)O2	-
CC(C)(CO)CNc1ccn2nccc2n1	-
O=C(CC1CC1)N[C@@H]1CC[C@H](CCNS(=O)(=O)c2ccc(Cl)cc2)O[C@H]1CO	-
CC1CCc2sc(C(=O)Nc3nnc(SCc4ccc(F)cc4)s3)cc2C1 (centres undefined)	-
CC(C)(C)c1ccc(OCCSc2nc3ccccc3n2CC(=O)O)cc1	-
Cn1cccc1C(=O)OCC(=O)Nc1ccc2c(c1)CCC2	83
CC1=Nc2ccccc2N=C(NC(=O)CN2CCN(c3ccccc3)CC2)C1c1ccccc1 (centres undefined)	-
COc1cccc(N2C(=O)CC(N3CCC(c4nc5ccccc5[nH]4)CC3)C2=O)c1 (centres undefined)	57.9
CCCCC(O)(CCCC)C(=O)N/N=C(\C)c1ccc(Cl)cc1	-
COc1ccc(NC(=O)N[C@H]2CC[C@H](CCn3cc(-c4ccccc4F)nn3)O[C@@H]2CO)cc1	-
CC/C(CC(C)(C)c1ccccc1)=N\O	56
O=C(Nc1cccc(Cl)c1)Nc1ccc2c(c1)OCO2	-
O=C(Nc1c(Cl)ccc2nsnc12)c1ccc([N+](=O)[O-])o1	73.7
CCOc1ccc2c(c1)C(C)=CC(C)(C)N2S(=O)(=O)c1ccc(NC(C)=O)cc1	106
COc1nc(OCCNS(=O)(=O)c2ccc(C)cc2)nc(N(C)C)n1	-
Cc1ccc2nc(SCC(=O)Nc3ccc(F)cc3)nc(=O)n2c1	-
O=C(Cc1ccc(Cl)cc1)Nc1ncccn1	-
SMILES	PGC1a Ac signal
Cc1ccc(-c2ccc3c(c2)O[C@@H](CN(C)C(=O)C2CCCCC2)[C@H](C)CN([C@H](C)CO)S3(=O)=O)cc1	-
O=C(Nc1ccc(N2CCN(C(=O)c3ccccc3)CC2)cc1)c1ccc([N+](=O)[O-])o1	121.9
CCc1ccc(Nc2nnc(SCC(=O)Nc3ccc(C(=O)O)cc3)s2)cc1	-
COc1cccc(S(=O)(=O)N2C[C@@H]3N[C@H](C2)C3c2ccc(-c3ccccc3C)cc2)c1 (some centres undefined)	242
COc1ccc(CCN2C(=O)N(c3ccc(OC)cc3)C(=O)C2CC(=O)Nc2ccccc2)cc1 (centres undefined)	-
Cc1cc(C)c(C#N)c(SCC(=O)Nc2nnc(-c3ccccc3)s2)n1	-
CCN(CC)C1CC(=O)N(c2ccc(Br)cc2)C1=O (centres undefined)	-
CC1CCCCC1NC(=O)C1CCN(S(=O)(=O)N2CCOCC2)CC1 (centres undefined)	-
COc1ccc(C(=O)Nc2ccc(S(=O)(=O)Nc3cc(C)nc(C)n3)cc2)cc1	-
O=C(c1ccc(N2CCCC2=O)cc1)N1CCCCCC1	-
Cc1cc(NC(=O)CCS(=O)(=O)c2nc(-c3ccccc3)cc(C(F)(F)F)n2)no1	-
C[C@H]1CN([C@@H](C)CO)C(=O)c2cc(-c3cccc(C(=O)N(C)C)c3)cnc2O[C@@H]1CN(C)S(=O)(=O)c1ccc(F)cc1	-
CC1CN(S(=O)(=O)c2ccc(C(=O)NCCCn3ccnc3)cc2)CC(C)O1 (centres undefined)	411
COc1ccc(NC(=O)N(C)C[C@@H]2OCCCC[C@@H](C)Oc3ccc(NC(=O)Cc4ccccc4)cc3C(=O)N([C@H](C)CO)C[C@@H]2C)cc1	-
CN1c2ccccc2C2(C)CCCC3=Cc4cccc([N+](=O)[O-])c4OC312 (centres undefined)	69.4
O=C(c1ccc2ccccc2c1)N1CCCC1	-
COC(=O)c1cc(CN2C(=O)c3ccccc3C2=O)c(O)c([N+](=O)[O-])c1	-
C=CC(=O)Nc1cccc(Oc2ccnc(Nc3ccc(N4CCN(C)CC4)cc3)n2)c1	-
Cc1ccc(-c2nn(C)c(=O)c3ccccc23)cc1S(=O)(=O)NCCN(C)C	-
C[C@@H]1CN([C@@H](C)CO)C(=O)c2cc(NS(=O)(=O)c3ccc(F)cc3)ccc2O[C@@H]1CN(C)S(=O)(=O)c1ccc(Cl)cc1	-
CS(=O)(=O)N(CC(=O)N1CCN(c2ccccc2)CC1)c1cccc(Br)c1	-
CC(=O)c1ccc(NC(=O)c2ccc([N+](=O)[O-])o2)cc1	101.5
O=C(COC(=O)c1ccccc1C(=O)c1ccc(Cl)c([N+](=O)[O-])c1)NC1CC1	94.4
